Assay results: ChEMBL document CHEMBL2321678, “Incorporation of non-natural amino acids improves cell permeability and potency of specific inhibitors of proteasome trypsin-like sites” (J Med Chem, 2013)
The source made the active and inactive calls. The rule behind the calls is not given here.

How the values were obtained:
[1] = test system: Saccharomyces cerevisiae; assay: Inhibition of caspase-like activity of yeast 20s proteasome beta 1 subunit assessed as hydrolysis of […] fluorogenic substrate at 200 uM after 15 mins by fluorescence spectrophotometry
How it was run: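 Yeast 20S core particle (0.10 nM) preincubated 15 min with inhibitor, which stays present during the assay. Substrate ZLLE-amc for caspase-like sites, 250 µM, in 20 mM Tris, 0.01% SDS, pH 7.5. Hydrolysis monitored for 1 h at room temperature (ex 360/em 460 nm).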

[2] = test system: RPMI-8226; assay: Sensitization of human RPMI8226 cells to Bortezomib assessed as cell viability at 1 uM after 47 hrs; format: functional, cell-based
How it was run: (§1)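 RPMI-8226 grown in RPMI-1640 with 10% FBS, penicillin, streptomycin and plasmocin, 5% CO2. For sensitization, cells exposed to bortezomib for 1 h, then 47 h with the trypsin-site inhibitor (1 µM). Viability by Alamar Blue dye conversion; mean ± SEM of three biological replicates.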

[3] = test system: RPMI-8226; assay: Sensitization of human RPMI8226 cells to Carfilzomib assessed as cell viability at 1 uM after 47 hrs; format: functional, cell-based
[4] = test system: NCI-H929; assay: Partial inhibition of cathepsin in human NCI-H929 cells assessed as hydrolysis of Z-FR-amc fluorogenic substrate after 6 hrs; format: cell-based
How it was run: (§2)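 NCI-H929 cells treated 6 h, washed and permeabilized on ice with 0.05% digitonin in Tris pH 7.5 sucrose buffer. Cytosol removed by centrifugation, then the pellet lysed in Bis-Tris pH 5.5/CHAPS buffer. Protein-normalized extract added to 40 µM Z-FR-amc in phosphate pH 6.0, EDTA, DTT. Fluorescence read continuously for 30 min; rate from slopes.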

[5] = test system: RPMI-8226; assay: Sensitization of human RPMI8226 cells to Carfilzomib assessed as cell viability at 27 uM after 47 hrs; format: functional, cell-based
[6] = test system: RPMI-8226; assay: Cytotoxicity against human RPMI8226 cells; format: functional, cell-based; how it was run: as §1
[7] = Inhibition of chymotrypsin-like activity of rabbit 26s proteasome beta 5 subunit assessed as hydrolysis of Suc-LLVY-amc fluorogenic substrate preincubated for 30 mins followed by substrate addition measured for 30 mins by fluorescence plate reader analysis; set-up: species or system Oryctolagus cuniculus
How it was run: (§3)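 Purified rabbit-muscle 26S proteasome (final 3 µg/mL) preincubated 30 min with a range of inhibitor concentrations. Slopes expressed as % of mock; IC50 by four-parameter least-squares fit.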

[8] = Inhibition of caspase-like activity of rabbit 26s proteasome beta 1 subunit assessed as hydrolysis of Acn-LPnLD-amc fluorogenic substrate preincubated for 30 mins followed by substrate addition measured for 30 mins by fluorescence plate reader analysis; set-up: species or system Oryctolagus cuniculus; how it was run: as §3
[9] = Inhibition of trypsin-like activity of rabbit 26s proteasome beta 2 subunit assessed as hydrolysis of Ac-RLR-amc fluorogenic substrate preincubated for 30 mins followed by substrate addition measured for 30 mins by fluorescence plate reader analysis; set-up: species or system Oryctolagus cuniculus; how it was run: as §3
[10] = species on record: Oryctolagus cuniculus; assay: Selectivity ratio of IC50 for chymotrypsin-like activity of rabbit 26s proteasome beta 5 subunit to IC50 for trypsin-like activity of rabbit 26s proteasome beta 2 subunit
How it was run: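 Purified rabbit-muscle 26S proteasome (final 3 µg/mL) preincubated 30 min with a range of inhibitor concentrations. […] Amc release read continuously for 30 min (ex 380/em 460 nm). Slopes expressed as % of mock; IC50 by four-parameter least-squares fit.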

[11] = target: Proteasome Macropain subunit (Homo sapiens) (UniProt P49721); assay: Inhibition of trypsin-like activity of proteasome beta 2 subunit in HEK-293T cell lysates after 1 hr by SDS-PAGE analysis
How it was run: (§4)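 Then 1 h at 37 °C with BODIPY-TMR-Ahx3L3-vs or BODIPY-TMR-epoxomicin (0.5 µM). Samples run on 12.5% SDS-PAGE; β2/β5 band fluorescence taken relative to mock. Three independent experiments; IC50 fitted.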

[12] = test system: RPMI-8226; assay: Sensitization of human RPMI8226 cells to Carfilzomib assessed as cell viability at 10 uM after 48 hrs; format: functional, cell-based
[13] = test system: RPMI-8226; assay: Potentiation of NC-022-induced sensitization of human RPMI8226 cells to Carfilzomib assessed as cell viability at 10 uM after 48 hrs; format: functional, cell-based
[14] = target: T1, Proteasome Macropain subunit MB1 (Homo sapiens) (UniProt P28074); assay: Inhibition of chymotrypsin-like activity of proteasome beta 5 subunit in HEK-293T cell lysates after 1 hr by SDS-PAGE analysis; how it was run: as §4
T1 sequence (whole entry): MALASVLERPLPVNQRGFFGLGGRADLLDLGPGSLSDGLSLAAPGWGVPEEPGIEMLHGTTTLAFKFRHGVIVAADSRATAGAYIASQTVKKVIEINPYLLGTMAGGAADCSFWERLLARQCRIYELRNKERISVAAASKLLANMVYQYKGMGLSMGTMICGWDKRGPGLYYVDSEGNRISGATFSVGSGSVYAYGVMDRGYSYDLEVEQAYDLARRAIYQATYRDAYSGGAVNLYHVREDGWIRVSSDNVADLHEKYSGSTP

[15] = target: T2, Proteasome Macropain subunit MB1 (Homo sapiens, UniProt P28074); assay: Inhibition of chymotrypsin-like activity of proteasome in human NCI-H929 cells after 6 hrs by proteasomeGlo assay; format: cell-based
T2 sequence (P28074 whole entry): T1 sequence (whole entry)
How it was run: (§5)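 Cells then pelleted, resuspended in PBS and mixed with site-specific luminogenic substrates in lysis/assay buffer. Mixing 3 min, then 17 min in the dark before luminescence, triplicate per substrate/point. Activity as % of mock; IC50 from a four-parameter nonlinear fit.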

[16] = target: Proteasome Macropain subunit (Homo sapiens) (UniProt P49721); assay: Selectivity ratio of IC50 for trypsin-like activity of proteasome in human RPMI-8226 cells to IC50 for trypsin-like activity of proteasome in human NCI-H929 cells; format: cell-based
[17] = target: T2, Proteasome Macropain subunit MB1; assay: Inhibition of chymotrypsin-like activity of proteasome in human RPMI-8226 cells after 6 hrs by proteasomeGlo assay; format: cell-based; how it was run: as §5
[18] = Inhibition of chymotrypsin-like activity of yeast 20s proteasome beta 5 subunit assessed as hydrolysis of Suc-LLVY-amc fluorogenic substrate after 15 mins by fluorescence spectrophotometry; set-up: species or system Saccharomyces cerevisiae
[19] = test system: NCI-H929; assay: Inhibition of cathepsin in human NCI-H929 cells assessed as hydrolysis of Z-FR-amc fluorogenic substrate after 6 hrs; format: cell-based; how it was run: as §2
[20] = species on record: Homo sapiens; assay: Selectivity ratio of IC50 for chymotrypsin-like activity of human proteasome beta 5 subunit to IC50 for trypsin-like activity of human proteasome beta 2 subunit
[21] = target: T2, Proteasome Macropain subunit MB1; assay: Inhibition of chymotrypsin-like activity of proteasome beta 5 subunit in HEK-293T cell lysates using BODIPY-BODIPY-TMR-epoxomicin as probe after 1 hr by SDS-PAGE analysis
How it was run: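 Then 1 h at 37 °C with BODIPY-TMR-Ahx3L3-vs or BODIPY-TMR-epoxomicin (0.5 µM). Three independent experiments; IC50 fitted.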

Proteasome Macropain subunit (Homo sapiens), sequence (P49721 whole entry): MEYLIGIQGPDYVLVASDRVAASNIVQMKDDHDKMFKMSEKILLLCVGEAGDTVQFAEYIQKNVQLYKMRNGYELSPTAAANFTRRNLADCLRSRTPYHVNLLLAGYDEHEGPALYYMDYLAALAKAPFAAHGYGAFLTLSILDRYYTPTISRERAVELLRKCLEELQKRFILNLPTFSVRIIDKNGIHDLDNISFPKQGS

| SMILES | IC50 [7] [µM] | IC50 [8] [µM] | IC50 [9] [µM] | Ratio IC50 [10] | Ratio IC50 [20] | IC50 [21] [µM] | further results |
| --- | --- | --- | --- | --- | --- | --- | --- |
| CC(C)C[C@H](NC(=O)[C@H](Cc1ccccc1)N=[N+]=[N-])C(=O)N[C@@H](CC(C)C)C(=O)N[C@H](/C=C/S(C)(=O)=O)Cc1ccc(CN)cc1 |  |  |  |  |  |  | inhibition [1]: inactive; Activity [2]: Active; Activity [3]: Active; inhibition [4]: Active; Activity [5]: Active; Activity [6]: inactive |
| CC(C)C[C@H](NC(=O)[C@H](Cc1ccccc1)N=[N+]=[N-])C(=O)N[C@@H](CC(C)C)C(=O)N[C@@H](Cc1ccc(N)cc1)C(=O)[C@@]1(C)CO1 | 0.01 | > 30 | 1.8 | 0.0056 |  |  |  |
| CC1=CC(C)=[N+]2C1=C(CCCCc1cn([C@@H](Cc3ccccc3)C(=O)N[C@@H](Cc3ccc(CN)cc3)C(=O)N[C@@H](CC(C)C)C(=O)N[C@H](/C=C/S(C)(=O)=O)Cc3ccc(CN)cc3)nn1)c1c(C)cc(C)n1[B-]2(F)F |  |  |  |  |  |  | inhibition [11]: inactive |
| CCOC(=O)[C@H]1O[C@@H]1C(=O)N[C@@H](CC(C)C)C(=O)NCCC(C)C |  |  |  |  |  |  | Activity [12]: inactive; Activity [13]: inactive |
| CC(=O)N[C@@H](CCCNC(=N)N)C(=O)N[C@@H](CC(C)C)C(=O)N[C@@H](CCCNC(=N)N)C(=O)[C@@]1(C)CO1 | > 30 | > 30 | 0.08 |  |  |  |  |
| Cc1c(O)cccc1C(=O)N[C@H](C(=O)N[C@@H](CO)C(=O)N[C@H](/C=C/S(C)(=O)=O)Cc1ccc(N)cc1)C(C)C | 0.2 | > 30 | > 30 | < 0.0067 |  |  |  |
| CC1=CC(C)=[N+]2C1=C(CCCCc1cn([C@@H](Cc3ccccc3)C(=O)N[C@@H](CC(C)C)C(=O)N[C@@H](CC(C)C)C(=O)N[C@H](/C=C/S(C)(=O)=O)Cc3ccc(CN)cc3)nn1)c1c(C)cc(C)n1[B-]2(F)F |  |  |  |  |  |  | inhibition [11]: Active; inhibition [14]: Active |
| Cc1c(O)cccc1C(=O)N[C@H](C(=O)N[C@@H](CO)C(=O)N[C@@H](CCCNC(=N)N)C(=O)[C@@]1(C)CO1)C(C)C | 80 | 80 | 0.3 | 267 |  |  | IC50 [15]: > 30 µM; Ratio IC50 [16]: 25; IC50 [17]: > 30 µM |
| Cc1c(O)cccc1C(=O)N[C@H](C(=O)N[C@@H](CO)C(=O)N[C@H](/C=C/S(C)(=O)=O)Cc1ccc(CN)cc1)C(C)C |  | 21 |  |  |  |  | IC50 [18]: 19.3 µM; inhibition [19]: inactive |
| CC(C)C[C@H](NC(=O)[C@H](Cc1ccccc1)N=[N+]=[N-])C(=O)N[C@@H](CC(C)C)C(=O)N[C@@H](Cc1ccc(CN)cc1)C(=O)[C@@]1(C)CO1 | 2.7 | 11 | 0.25 |  |  |  |  |
| CC(C)C[C@H](NC(=O)[C@H](Cc1ccc(N)cc1)NC(=O)[C@H](Cc1ccccc1)N=[N+]=[N-])C(=O)N[C@H](/C=C/S(C)(=O)=O)Cc1ccc(CN)cc1 | 3.4 | 30 | 0.03 |  |  |  | inhibition [4]: Active |
| CC(C)C[C@H](NC(=O)[C@H](Cc1ccc(CN)cc1)NC(=O)[C@H](Cc1ccccc1)N=[N+]=[N-])C(=O)N[C@H](/C=C/S(C)(=O)=O)Cc1ccncc1 | 0.41 | > 30 | 0.045 | 9.1 | 6.5 | 2.4 |  |
| CC(C)C[C@H](NC(=O)[C@H](Cc1ccccc1)N=[N+]=[N-])C(=O)N[C@@H](CC(C)C)C(=O)N[C@H](/C=C/S(C)(=O)=O)Cc1ccncc1 | < 0.1 | > 30 | 0.42 |  |  | 1.5 |  |
| CC(C)C[C@@H](/C=C/S(C)(=O)=O)NC(=O)[C@H](CC(C)C)NC(=O)[C@H](Cc1ccc(CN)cc1)NC(=O)[C@H](Cc1ccccc1)N=[N+]=[N-] | 0.01 |  | 0.18 | 0.057 | 2.5 | 0.48 |  |
| CC(C)C[C@H](NC(=O)[C@H](Cc1ccccc1)NC(=O)[C@H](Cc1ccccc1)N=[N+]=[N-])C(=O)N[C@H](/C=C/S(C)(=O)=O)Cc1ccccc1 | 1 | > 30 | > 30 |  | 0.04 | 0.11 |  |
| CC(=O)N[C@@H](CC(C)C)C(=O)N[C@@H](CC(C)C)C(=O)N[C@@H](CCCNC(=N)N)C(=O)[C@@]1(C)CO1 | > 30 | > 30 | 1 |  |  |  |  |
| CC(C)C[C@H](NC(=O)[C@H](Cc1ccc(CN)cc1)NC(=O)[C@H](Cc1ccccc1)N=[N+]=[N-])C(=O)N[C@H](/C=C/S(C)(=O)=O)Cc1ccc(N)cc1 | 0.19 | > 30 | 0.0063 | 59 | 6.3 | 0.63 |  |
| CC(C)C[C@@H](/C=C/S(C)(=O)=O)NC(=O)[C@H](CC(C)C)NC(=O)[C@H](Cc1ccncc1)NC(=O)[C@H](Cc1ccccc1)N=[N+]=[N-] | 0.005 | > 30 | 24 | 0.00021 | 0.029 | 0.16 |  |
| CC(C)C[C@@H](/C=C/S(C)(=O)=O)NC(=O)[C@H](CC(C)C)NC(=O)[C@H](Cc1ccc(N)cc1)NC(=O)[C@H](Cc1ccccc1)N=[N+]=[N-] | < 0.004 | > 30 | 24 |  | 0.034 | 0.093 |  |
| CC(C)C[C@H](NC(=O)[C@H](Cc1ccccc1)N=[N+]=[N-])C(=O)N[C@@H](CC(C)C)C(=O)N[C@H](/C=C/S(C)(=O)=O)CCCCN | 22 | > 30 | 0.74 |  |  |  |  |
| CC(C)C[C@H](NC(=O)[C@H](Cc1ccncc1)NC(=O)[C@H](Cc1ccccc1)N=[N+]=[N-])C(=O)N[C@H](/C=C/S(C)(=O)=O)Cc1ccc(CN)cc1 |  | 30 | 0.012 |  |  |  | inhibition [19]: Active |
| CC(C)C[C@H](NC(=O)[C@H](Cc1ccc(CN)cc1)NC(=O)[C@H](Cc1ccccc1)N=[N+]=[N-])C(=O)N[C@H](/C=C/S(C)(=O)=O)Cc1ccc(CN)cc1 | 8.9 |  | 0.0066 |  |  |  | inhibition [19]: Active |
| CC(C)C[C@H](NC(=O)[C@H](Cc1ccccc1)N=[N+]=[N-])C(=O)N[C@@H](CC(C)C)C(=O)N[C@H](/C=C/S(C)(=O)=O)Cc1ccc(N)cc1 | 0.04 | 23 | 0.11 | 0.36 | 0.73 | 1.1 |  |
